Where two headings read alike, the source gives them in different places.
Tests used:
[1] = type: in vivo, rat; conditions: rats, 0.5 units/kg s.c.; for CSF insulin at 6, 12 and 24 h / plasma glucose at 6 h and 12 h: Ps < 0.05; for time by which plasma insulin had returned to baseline: sampled 0, 6, 12, 24, 48, 72 h
Procedure, shortened: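 Overnight-fasted rats, n = 7–8/group, received GLAR or DET 0.5 units/kg s.c. CSF (~150 µL) taken from the cisterna magna under isoflurane at 0, 6, 12, 24, 48 or 72 h, then blood collected after decapitation. Insulin by ELISA with standards from each injected insulin (450 minus 630 nm). Plasma glucose by glucometer in duplicate. Factorial ANOVA.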

[2] = type: in vivo, mouse; conditions: mice, 1 unit/kg s.c.; for CSF insulin at 6 and 12 h: Ps < 0.05; for time by which plasma insulin had returned to baseline: sampled 0, 6, 12, 24, 48 h
Procedure, shortened: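 Mice fasted 4 h, n = 7–8/group, given 1 unit/kg s.c. GLAR or DET. CSF (~15 µL, glass capillary) drawn from the cisterna magna under isoflurane at baseline and 6, 12, 24, 48 h, then trunk blood taken into chilled EDTA. Insulin measured by ELISA against standards made from each injected insulin. Blood-contaminated CSF discarded; factorial ANOVA.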

[3] = Food intake, body weight and body composition; type: in vivo, mouse; conditions: mice, P < 0.05; for body fat compared with the saline-control group: NMR
Procedure, shortened: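 Mice were first matched by fat mass using NMR while conscious. They then received (n = 12/group) daily s.c. saline, DET or GLAR at 1 unit/kg for 6 weeks. Body weight and food intake recorded weekly; NMR body composition repeated at the end. Repeated-measures ANOVA with Tukey post hoc.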

[4] = type: in vivo, mouse; conditions: mice, 1 unit/kg s.c. daily for 6 weeks, n = 7-9/group, P < 0.05
Procedure, shortened: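 Mice, n = 7–9/group, were injected s.c. daily for 6 weeks with saline, GLAR or DET (1 unit/kg). CSF from the cisterna magna (isoflurane, 4-h fast) and EDTA plasma were taken 24 h after the last dose. Insulin measured by ELISA on 10 µL CSF or 5 µL plasma, against standards from the injected insulins.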

[5] = type: in vivo, rat; conditions: rats
Procedure, shortened: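 Overnight-fasted rats, n = 8–10/dose, got NPH insulin or DET i.p. at 0, 0.1, 0.3, 1, 3 or 10 units/kg. They were anesthetized with isoflurane at 25 min and cisternal CSF drawn at 30 min, then blood collected. Insulin by ELISA (2 h at 4°C; conjugate 30 min; substrate 40 min). Glucose by glucometer in duplicate. Factorial ANOVA.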

[6] = type: in vivo, rat; conditions: rats, 0.5 units/kg i.p.
Procedure, shortened: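 Rats, n = 6–8/time point, overnight-fasted, were given 0.5 units/kg i.p. NPH insulin or DET. Cisternal CSF taken under isoflurane at 5, 10, 20, 40, 80, 160 or 320 min, followed by EDTA blood. Insulin by ELISA with standards from each injected insulin. Plasma glucose by glucometer in duplicate. Factorial ANOVA.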

[7] = Food intake and body weight after third-ventricular; type: in vivo, rat; conditions: rats, 8 mU I3VT
Procedure, shortened: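 Rats carried a third-ventricle cannula (2.2 mm posterior to bregma, midline), checked by drinking >5 mL within 30 min after 10 ng angiotensin II. Rats (n = 16) were handled for 4 days with food removed for the last 4 h of light. In randomized crossover 1 week apart, they received 8 mU DET or NPH insulin, or 2 µL saline, 1 h before dark. Food returned at dark; intake and weight taken at 24 and 48 h. Repeated-measures ANOVA, Tukey.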

[8] = extended by albumin binding of the attached fatty acid; cited from earlier work
insulin receptor = conditions: mice, cited from earlier work
[9] = overweight humans, intravenous; cited from earlier work
[10] = men, plasma glucose comparably clamped; cited from earlier work
[11] = clinical trials, basal insulin replacement; cited from earlier work
[12] = 1 unit/kg s.c. daily for 6 weeks

insulin glargine
CSF insulin at 48 h [1]: returned to baseline
plasma glucose at 24 h [1]: remained lower
plasma insulin at 12 h, DET compared with GLAR ([1]; P < 0.05): higher plasma insulin
CSF insulin at 6, 12 and 24 h [1]: comparably increased
plasma glucose at 6 h and 12 h [1]: reduced
time by which plasma insulin had returned to baseline [1]: ≤ 48 h
CSF insulin after 24 and 48 h [2]: lower at 24 h and had returned to baseline by 48 h
plasma insulin at 12 h, DET compared with GLAR ([2]; P < 0.05): higher plasma concentrations
CSF insulin at 6 and 12 h [2]: comparably increased
time by which plasma insulin had returned to baseline [2]: ≤ 48 h
body fat compared with the saline-control group [3, 12]: higher
body weight relative to saline-treated animals by week 6 ([3]; 1 unit/kg s.c. daily): increased relative to that of saline-treated animals
plasma insulin relative to controls 24 h after the final injection [4]: continued to have elevated plasma insulin

Insulin detemir
plasma glucose after 30 min ([5]; 0-10 units/kg i.p., 30 min postinjection, glucometer): dose-dependent decrease
plasma insulin after 30 min ([5]; 0-10 units/kg i.p., 30 min postinjection, insulin ELISA, n = 8-10/dose): increased at all doses
CSF insulin after 30 min ([5]; 0-10 units/kg i.p., CSF sampled 30 min postinjection, insulin ELISA): elevated after all doses
dose at which apparent saturation of CSF insulin levels occurred ([5]; i.p., 30 min postinjection): ≤ 3 units/kg
plasma glucose levels over time ([6]; 5-320 min, P < 0.05): relatively constant level for the duration of the experiment
plasma glucose at 80, 160 and 320 min, DET relative to NPH ([6]; Ps < 0.05): sustained hypoglycemia
insulin in plasma (160 and 320 min) and CSF (320 min), DET relative to NPH ([6]; planned comparison, P < 0.05): more prolonged elevation of insulin
time at which CSF insulin reached baseline ([6]; sampled up to 320 min): > 320 min
time at which plasma insulin was no longer elevated relative to baseline ([6]; sampled up to 320 min): > 320 min
body weight after 24 h ([7]; P < 0.05): significant weight loss
body weight after 48 h ([7]; P < 0.05): maintaining this weight loss
food intake after 48 h relative to saline ([7]; crossover, n = 16): remained significantly reduced
food intake over 24 h relative to saline ([7]; crossover, n = 16, P < 0.05): ate significantly less food
CSF insulin at 48 h [1]: continued to have elevated CSF insulin
CSF insulin at 6, 12 and 24 h [1]: comparably increased
plasma glucose at 6 h and 12 h [1]: reduced
plasma insulin at 6 h, DET compared with GLAR ([1]; n = 7-8/group, P < 0.05): elevated more
time by which plasma insulin had returned to baseline [1]: ≤ 24 h
CSF insulin after 24 and 48 h [2]: elevated CSF insulin levels
CSF insulin at 6 and 12 h [2]: comparably increased
plasma insulin at 6 h, DET compared with GLAR ([2]; n = 7-8/group, P < 0.05): elevated to a greater extent
time by which plasma insulin had returned to baseline [2]: ≤ 24 h
body fat compared with the saline-control group [3, 12]: significantly lower
cumulative food intake compared with GLAR or saline groups [3, 12]: significantly lower
CSF insulin relative to controls 24 h after the final injection [4]: had increased insulin
plasma half-life [8]: 5 to 7 h
uptake into the brain (insulin receptor; insulin in brain tissue extracts): preferential uptake of DET into the brain
phosphorylation of the insulin receptor in hypothalamus (insulin receptor): selectively increased phosphorylation of the insulin receptor
cerebrocortical activity [9]: increased cerebrocortical activity
electroencephalogram activity in the frontal cortex compared with regular insulin [10]: significant change in electroencephalogram activity
food intake compared with regular insulin [10]: significant reduction of food intake
weight gain compared with other long-acting formulations [11]: less weight gain
